This note sets out measurements from paper PMC10870110 (RSC Advances, 2024).

For assay [1], the system named is A375 human melanoma cell line. The assay can be described thus: Cytotoxicity by SRB assay on A375 cells. Type of assay: cell-based. The settings on record: read-out: IC50 on A375 cells, 72 h treatment, mean ± SD (n = 3). The gist of the method:
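A375 cells kept in DMEM with 10% FBS and 100 U mL−1 penicillin/streptomycin at 37 °C, 5% CO2. Seeded, grown 24 h, then exposed 72 h to test compound at 0.01–100 μM. Fixed in 10% TCA (1 h, 4 °C), stained with 0.4% w/v SRB (10 min, dark), washed with 1% acetic acid, dye dissolved in 10 mM Tris pH 10.5, A540 read.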

For assay [2], the system named is normal human skin fibroblast cells (HSF). Kind of assay: Cytotoxicity by SRB assay on normal HSF cells. It is filed as cell-based. Conditions: for IC50: Homo sapiens, Skin fibroblast, read-out: HSF IC50; for Selectivity index (SI): IC50 of normal cells (HSF)/IC50 of tumor cells (A375). The gist of the method:
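Normal human skin fibroblasts (HSF) grown in DMEM/10% FBS/penicillin-streptomycin, 37 °C, 5% CO2. Plated 24 h, then 72 h with test compound at 0.01–100 μM. TCA fixation, SRB staining, 10 mM Tris pH 10.5 solubilisation, absorbance at 540 nm. IC50 by Emax curve fit, mean ± SD. Selectivity index = IC50 in HSF / IC50 in A375.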

For assay [3], the system named is A375 cells. The assay can be described thus: Annexin V-FITC/PI apoptosis assay. It is filed as cell-based, human. Conditions: A375, IC50 concentration, 48 h.
Assay [4] deals with A375 cells. The assay can be described thus: Cell cycle analysis by DNA flow cytometry. Type of assay: cell-based, human. Conditions: A375, 48 h treatment.
The target of the next assay is VEGFR-2 (Homo sapiens, UniProt P35968). Kind of assay: VEGFR-2 inhibition assay. Type of assay: cell-based.
Chain of VEGFR-2 (P35968 20-1356): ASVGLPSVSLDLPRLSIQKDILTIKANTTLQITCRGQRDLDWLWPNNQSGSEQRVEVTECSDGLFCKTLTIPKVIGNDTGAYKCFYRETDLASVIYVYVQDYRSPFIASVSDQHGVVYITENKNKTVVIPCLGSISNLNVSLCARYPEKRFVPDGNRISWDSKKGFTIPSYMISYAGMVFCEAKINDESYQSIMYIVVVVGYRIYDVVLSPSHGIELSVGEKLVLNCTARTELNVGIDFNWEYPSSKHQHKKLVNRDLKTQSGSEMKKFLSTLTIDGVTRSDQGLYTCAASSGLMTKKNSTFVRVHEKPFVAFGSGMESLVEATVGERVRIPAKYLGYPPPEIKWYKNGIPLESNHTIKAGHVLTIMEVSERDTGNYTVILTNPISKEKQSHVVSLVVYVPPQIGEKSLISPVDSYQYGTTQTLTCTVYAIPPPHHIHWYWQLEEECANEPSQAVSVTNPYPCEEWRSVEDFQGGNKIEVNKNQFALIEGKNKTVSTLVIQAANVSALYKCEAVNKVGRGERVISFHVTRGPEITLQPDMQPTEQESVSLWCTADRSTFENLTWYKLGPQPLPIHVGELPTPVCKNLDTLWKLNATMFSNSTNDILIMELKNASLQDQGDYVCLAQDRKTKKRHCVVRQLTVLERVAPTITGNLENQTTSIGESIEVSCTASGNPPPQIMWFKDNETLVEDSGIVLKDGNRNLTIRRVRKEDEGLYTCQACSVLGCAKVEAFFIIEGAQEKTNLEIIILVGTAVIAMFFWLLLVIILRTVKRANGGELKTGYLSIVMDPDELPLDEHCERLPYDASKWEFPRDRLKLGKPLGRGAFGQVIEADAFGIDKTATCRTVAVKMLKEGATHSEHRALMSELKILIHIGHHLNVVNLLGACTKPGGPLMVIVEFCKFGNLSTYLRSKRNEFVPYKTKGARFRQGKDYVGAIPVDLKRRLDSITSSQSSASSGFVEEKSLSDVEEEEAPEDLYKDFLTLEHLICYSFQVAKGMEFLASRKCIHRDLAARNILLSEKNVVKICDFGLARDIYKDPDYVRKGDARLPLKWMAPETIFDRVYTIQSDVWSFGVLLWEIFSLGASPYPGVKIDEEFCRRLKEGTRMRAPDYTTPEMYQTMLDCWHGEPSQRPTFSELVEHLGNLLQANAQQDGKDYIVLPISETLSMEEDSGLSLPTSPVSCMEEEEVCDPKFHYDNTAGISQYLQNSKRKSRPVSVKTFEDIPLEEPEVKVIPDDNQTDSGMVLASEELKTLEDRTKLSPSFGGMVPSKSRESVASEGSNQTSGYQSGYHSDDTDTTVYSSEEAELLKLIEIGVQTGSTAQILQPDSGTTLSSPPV
For assay [5], the system named is A375 cells. Kind of assay: Scratch wound healing assay. Type of assay: cell-based, human. The settings on record: 4j at 0.5 μM. Summed up:
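Confluent A375 monolayers (1 × 10^5 cells/well seeding) scored with a pipette tip to give one straight cell-free line, PBS-rinsed, then exposed to test compound. Gap imaged at ×100 at 0, 24, 48 and 72 h; horizontal wound width measured. Closure % = 100 − (Wt/W0 × 100). Triplicates, mean ± SD; ANOVA with Tukey post-hoc, P < 0.05.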

Another assay addresses BRAF^V600E (Homo sapiens, UniProt P15056, V600E). Kind of assay: BRAF^V600E inhibition assay. It is filed as cell-based.

Chain of BRAF^V600E (P15056 whole entry V600E): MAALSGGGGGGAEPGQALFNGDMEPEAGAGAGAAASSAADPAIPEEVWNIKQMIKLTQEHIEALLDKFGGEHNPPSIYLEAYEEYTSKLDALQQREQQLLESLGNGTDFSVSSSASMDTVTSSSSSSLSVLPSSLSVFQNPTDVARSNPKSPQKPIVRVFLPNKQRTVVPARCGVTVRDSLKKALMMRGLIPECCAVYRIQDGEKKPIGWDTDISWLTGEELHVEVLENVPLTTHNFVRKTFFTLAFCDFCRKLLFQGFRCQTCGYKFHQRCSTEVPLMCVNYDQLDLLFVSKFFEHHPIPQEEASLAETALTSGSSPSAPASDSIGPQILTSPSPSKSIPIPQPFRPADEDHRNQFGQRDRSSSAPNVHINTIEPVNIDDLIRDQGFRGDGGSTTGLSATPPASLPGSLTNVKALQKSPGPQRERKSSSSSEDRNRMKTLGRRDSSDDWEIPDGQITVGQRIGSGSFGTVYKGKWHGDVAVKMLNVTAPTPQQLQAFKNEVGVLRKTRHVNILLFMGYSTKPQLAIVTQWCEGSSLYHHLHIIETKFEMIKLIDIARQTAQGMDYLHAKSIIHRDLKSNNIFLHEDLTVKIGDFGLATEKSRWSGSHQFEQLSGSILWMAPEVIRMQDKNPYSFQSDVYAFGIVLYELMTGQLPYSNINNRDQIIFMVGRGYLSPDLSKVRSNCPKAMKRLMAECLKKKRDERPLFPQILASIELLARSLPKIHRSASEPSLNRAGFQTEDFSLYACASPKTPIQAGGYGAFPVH

Consider `O=C1C(n2nc(-c3c(O)c4ccccc4oc3=O)cc2-c2ccc(F)cc2)c2ccccc2N1Cc1ccccc1` (stereo not shown) [Compound 4c, 1-Benzyl-3-(5-(4-fluorophenyl)-3-(4-hydroxy-2-oxo-2H-chromen-3-yl)-1H-pyrazol-1-yl) indolin-2-one], for which, in assay [1], the IC50 worked out at 4.6 ± 0.32 µM.

In the case of `O=C1C(n2nc(-c3c(O)c4ccccc4oc3=O)cc2-c2ccc(F)cc2)c2cc(Cl)ccc2N1Cc1ccccc1` (stereo not shown) [Compound 4f, 1-Benzyl-5-chloro-3-(5-(4-fluorophenyl)-3-(4-hydroxy-2-oxo-2H-chromen-3-yl)-1H-pyrazol-1-yl) indolin-2-one], the half-maximal inhibitory concentration (IC50) came to 4.18 ± 0.25 µM in assay [2] and 1.11 ± 0.02 µM in assay [1]. For the same compound, in assay [2], the “Selectivity index (SI)” value is listed as 3.6.

`O=C1C(n2nc(-c3c(O)c4ccccc4oc3=O)cc2-c2ccc(F)cc2)c2cc(Br)ccc2N1Cc1ccccc1` (stereo not shown) [Compound 4i, 1-Benzyl-5-bromo-3-(5-(4-fluorophenyl)-3-(4-hydroxy-2-oxo-2H-chromen-3-yl)-1H-pyrazol-1-yl)indolin-2-one]: in assay [2], the IC50 stood at 3.26 ± 0.29 µM and the “Selectivity index (SI)” value is recorded as 2.5.

For `O=C1Nc2ccc(OC(F)(F)F)cc2C1n1nc(-c2c(O)c3ccccc3oc2=O)cc1-c1ccc(F)cc1` (stereo not shown) [Compound 4j, 3-(5-(4-Fluorophenyl)-3-(4-hydroxy-2-oxo-2H-chromen-3-yl)-1H-pyrazol-1-yl)-5 (trifluoromethoxy) indolin-2-one], in the assay on A375 cells [3], the “early apoptosis (Q2-4)” value worked out at 6.07%, the “late apoptosis (Q2-2)” value stood at 2.3% and the “necrotic cell death (Q2-1)” value amounted to 2.52%. Moreover, the total cell death with A375 cells [3] (apoptosis plus necrosis) is about 10.22%. In assay [2], the IC50 amounted to 9.58 ± 0.73 µM and the “Selectivity index (SI)” value is listed as 9.9. Besides, in the assay on A375 cells [4], the “cell percentage in the G2/M phase” value was determined as 16.00%, the “cell percentage of the S phase” value is given as 9.86%, the “cell population of the G0/G1-phase” value was 74.14% and the “cell population of the pre-G phase” value came to 1.88%. On VEGFR-2, this compound yielded an IC50 of 640 ± 80 nM. This compound returned a scratch closure in the assay on A375 cells [5] (A375, 24 h) of 14.28%. The scratch closure in the assay on A375 cells [5] (A375, 48 h) is listed as 17.57%. Further, the scratch closure in the assay with A375 cells [5] (A375, 72 h) stood at 35.16%. Further, the “fold more active than the reference sorafenib (BRAF^V600E inhibition)” value on BRAF^V600E came to 2 fold. On BRAF^V600E (BRAF^V600E IC50, A375 cells, 24 h exposure, ELISA), this compound displayed an IC50 of 1030 nM.

Regarding `O=C1C(n2nc(-c3c(O)c4ccccc4oc3=O)cc2-c2ccc(Cl)cc2)c2ccccc2N1Cc1ccccc1` (stereo not shown) [Compound 5c, 1-Benzyl-3-(5-(4-chlorophenyl)-3-(4-hydroxy-2-oxo-2H-chromen-3-yl)-1H-pyrazol-1-yl)indolin-2-one], the IC50 in assay [1] amounted to 3.8 ± 0.22 µM.

`O=C1C(n2nc(-c3c(O)c4ccccc4oc3=O)cc2-c2ccc(Cl)cc2)c2cc(Cl)ccc2N1Cc1ccccc1` (stereo not shown) [Compound 5f, 1-Benzyl-5-chloro-3-(5-(4-chlorophenyl)-3-(4-hydroxy-2-oxo-2H-chromen-3-yl)-1H-pyrazol-1-yl)indolin-2-one]: in assay [2], the IC50 was found to be 3.59 ± 0.32 µM and the “Selectivity index (SI)” value was 3.3.

For the compound `O=C1C(n2nc(-c3c(O)c4ccccc4oc3=O)cc2-c2ccc(Cl)cc2)c2cc(Br)ccc2N1Cc1ccccc1` (stereo not shown) [Compound 5i, 1-Benzyl-5-bromo-3-(5-(4-chlorophenyl)-3-(4-hydroxy-2-oxo-2H-chromen-3-yl)-1H-pyrazol-1-yl)indolin-2-one], in assay [2], the IC50 stood at 3.63 ± 0.76 µM and the “Selectivity index (SI)” value was 3.5.

In the case of `CNC(=O)c1cc(Oc2ccc(NC(=O)Nc3ccc(Cl)c(C(F)(F)F)c3)cc2)ccn1` [Sorafenib, reference compound], the apoptotic cell death in the assay on A375 cells [3] amounted to 9.6%. In addition, in the assay with A375 cells [4], the “cell percentage in the G2/M phase” value is 23.02%. The “cell population of the G0/G1-phase” value in the assay with A375 cells [4] was 60.43%. In the assay with A375 cells [4], the “cell population of the pre-G phase” value is 22.88%. In addition, the scratch closure amounted to 9.15% in the assay with A375 cells [5] (A375, 24 h); 12.07% in the assay on A375 cells [5] (A375, 48 h); 24.17% in the assay with A375 cells [5] (A375, 72 h).
